Assays:
[1] = system: Staphylococcus epidermidis; assay: Antibiofilm activity against Staphylococcus epidermidis ATCC 12228 incubated for 24 hrs by crystal violet-staining based assay; type: functional
Procedure, shortened: (§1)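 Biofilm prevention: 0.5 McFarland inoculum (2.5 µL) in 100 µL TSB with 2% w/v glucose, compound present from the start over 100–0.1 µg/mL, 37 °C 24 h. Washed with PBS, stained 0.1% w/v crystal violet 30 min, eluted with 33% v/v acetic acid, read at 570 nm. BIC50 (50% inhibition versus untreated control) derived by linear regression; triplicate, repeated at least twice.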

[2] = system: Staphylococcus epidermidis; assay: Antimicrobial activity against Staphylococcus epidermidis ATCC 12228 assessed as growth inhibition of planktonic forms incubated for 24 hrs; type: organism-based; conditions: in vitro
Procedure, shortened: (§2)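 Broth microdilution in tryptic soy broth. Two-fold series 100 to 0.75 μg/mL made from a 1 mg/mL stock in 0.9% NaCl. Inoculum ~10⁶ cfu/mL taken from a 24 h culture, 37 °C 24 h.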

Pseudomonas aeruginosa [3] = assay: Antimicrobial activity against Pseudomonas aeruginosa ATCC 15442 assessed as growth inhibition of planktonic forms incubated for 24 hrs; type: organism-based; conditions: in vitro; procedure, shortened: as §2
Staphylococcus aureus [4] = assay: Antimicrobial activity against Staphylococcus aureus ATCC 6538 assessed as growth inhibition of planktonic forms incubated for 24 hrs; type: organism-based; conditions: in vitro; procedure, shortened: as §2
Staphylococcus aureus [5] = assay: Antibiofilm activity against Staphylococcus aureus ATCC 25923 incubated for 24 hrs by crystal violet-staining based assay; type: functional; procedure, shortened: as §1
Pseudomonas aeruginosa [6] = assay: Antibiofilm activity against Pseudomonas aeruginosa ATCC 15442 assessed as inhibition of biofilm formation at 100 ug/ml incubated for 24 hrs by crystal violet-staining based assay; type: functional; conditions: ATCC 15442, 24 h
Staphylococcus aureus [7] = assay: Antibiofilm activity against Staphylococcus aureus ATCC 6538 incubated for 24 hrs by crystal violet-staining based assay; type: functional; procedure, shortened: as §1
Staphylococcus aureus [8] = assay: Antimicrobial activity against Staphylococcus aureus ATCC 25923 assessed as growth inhibition of planktonic forms incubated for 24 hrs; type: organism-based; conditions: in vitro; procedure, shortened: as §2
Escherichia coli [9] = assay: Antibiofilm activity against Escherichia coli ATCC 25922 assessed as inhibition of biofilm formation at 100 ug/ml incubated for 24 hrs by crystal violet-staining based assay; type: functional; conditions: ATCC 25922, 24 h
Escherichia coli [10] = assay: Antimicrobial activity against Escherichia coli ATCC 25922 assessed as growth inhibition of planktonic forms incubated for 24 hrs; type: organism-based; conditions: in vitro; procedure, shortened: as §2

**Q.** With `O=[N+]([O-])c1ccc(-c2cn3nc(-c4c[nH]c5ccccc45)sc3n2)cc1` as the compound, how does the MBIC50 [1] read?
**A.** 41.2 µM

**Q.** And the inhibition [1]?
**A.** Dose-dependent effect

**Q.** What about the MIC [2] of the same compound?
**A.** > 100 µg/mL

**Q.** And the MIC (Pseudomonas aeruginosa [3])?
**A.** > 100 µg/mL

**Q.** What about the MIC (Staphylococcus aureus [4]) of the same compound?
**A.** > 100 µg/mL

**Q.** And the MBIC50 (Staphylococcus aureus [5])?
**A.** 47.5 µM

**Q.** And the inhibition (Staphylococcus aureus [5])?
**A.** Dose-dependent effect

**Q.** What about the inhibition at 100 µg/mL (Pseudomonas aeruginosa [6]) of the same compound?
**A.** < 15%

**Q.** What about the MBIC50 (Staphylococcus aureus [7]) of the same compound?
**A.** 20.2 µM

**Q.** And the inhibition (Staphylococcus aureus [7])?
**A.** Dose-dependent effect

**Q.** And the MIC (Staphylococcus aureus [8])?
**A.** > 100 µg/mL

**Q.** And the inhibition at 100 µg/mL (Escherichia coli [9])?
**A.** < 15%

**Q.** And the MIC (Escherichia coli [10])?
**A.** > 100 µg/mL

**Q.** Which results are given for `FC(F)(F)c1ccc(-c2cn3nc(-c4c[nH]c5ccc(Br)cc45)sc3n2)cc1`?
**A.** MBIC50 [1]: 19.2 µM; inhibition [1]: Dose-dependent effect; MIC [2]: > 100 µg/mL; MIC (Pseudomonas aeruginosa [3]): > 100 µg/mL; MIC (Staphylococcus aureus [4]): > 100 µg/mL; MBIC50 (Staphylococcus aureus [5]): 16.8 µM; inhibition (Staphylococcus aureus [5]): Dose-dependent effect; inhibition at 100 µg/mL (Pseudomonas aeruginosa [6]): < 15%; MBIC50 (Staphylococcus aureus [7]): 13.3 µM; inhibition (Staphylococcus aureus [7]): Dose-dependent effect; MIC (Staphylococcus aureus [8]): > 100 µg/mL; inhibition at 100 µg/mL (Escherichia coli [9]): < 15%; MIC (Escherichia coli [10]): > 100 µg/mL

**Q.** With `Br.Fc1ccc(-c2cn3nc(-c4c[nH]c5ccc(Cl)cc45)sc3n2)cc1` as the compound, how does the MBIC50 [1] read?
**A.** 100.7 µM

**Q.** What about the inhibition [1] of the same compound?
**A.** Dose-dependent effect

**Q.** What about the MIC [2] of the same compound?
**A.** > 100 µg/mL

**Q.** And the MIC (Pseudomonas aeruginosa [3])?
**A.** > 100 µg/mL

**Q.** And the MIC (Staphylococcus aureus [4])?
**A.** > 100 µg/mL

**Q.** What about the MBIC50 (Staphylococcus aureus [5]) of the same compound?
**A.** 51.3 µM

**Q.** And the inhibition (Staphylococcus aureus [5])?
**A.** Dose-dependent effect

**Q.** What about the inhibition at 100 µg/mL (Pseudomonas aeruginosa [6]) of the same compound?
**A.** < 15%

**Q.** And the MBIC50 (Staphylococcus aureus [7])?
**A.** 24.2 µM

**Q.** What about the inhibition (Staphylococcus aureus [7]) of the same compound?
**A.** Dose-dependent effect

**Q.** And the MIC (Staphylococcus aureus [8])?
**A.** > 100 µg/mL

**Q.** And the inhibition at 100 µg/mL (Escherichia coli [9])?
**A.** < 15%

**Q.** And the MIC (Escherichia coli [10])?
**A.** > 100 µg/mL

**Q.** Which results are given for `Br.c1ccc(-c2cn3nc(-c4c[nH]c5ccccc45)sc3n2)cc1`?
**A.** MBIC50 [1]: 59.1 µM; inhibition [1]: Dose-dependent effect; MIC [2]: > 100 µg/mL; MIC (Pseudomonas aeruginosa [3]): > 100 µg/mL; MIC (Staphylococcus aureus [4]): > 100 µg/mL; MBIC50 (Staphylococcus aureus [5]): 35.9 µM; inhibition (Staphylococcus aureus [5]): Dose-dependent effect; inhibition at 100 µg/mL (Pseudomonas aeruginosa [6]): < 15%; MBIC50 (Staphylococcus aureus [7]): 46.5 µM; inhibition (Staphylococcus aureus [7]): Dose-dependent effect; MIC (Staphylococcus aureus [8]): > 100 µg/mL; inhibition at 100 µg/mL (Escherichia coli [9]): < 15%; MIC (Escherichia coli [10]): > 100 µg/mL

**Q.** What does the source list for `Br.O=[N+]([O-])c1ccc(-c2cn3nc(-c4c[nH]c5ccc(Cl)cc45)sc3n2)cc1`?
**A.** MBIC50 [1]: 28.5 µM; inhibition [1]: Dose-dependent effect; MIC [2]: > 100 µg/mL; MIC (Pseudomonas aeruginosa [3]): > 100 µg/mL; MIC (Staphylococcus aureus [4]): > 100 µg/mL; MBIC50 (Staphylococcus aureus [5]): 55.3 µM; inhibition (Staphylococcus aureus [5]): Dose-dependent effect; inhibition at 100 µg/mL (Pseudomonas aeruginosa [6]): < 15%; MBIC50 (Staphylococcus aureus [7]): 35.8 µM; inhibition (Staphylococcus aureus [7]): Dose-dependent effect; MIC (Staphylococcus aureus [8]): > 100 µg/mL; inhibition at 100 µg/mL (Escherichia coli [9]): < 15%; MIC (Escherichia coli [10]): > 100 µg/mL

**Q.** `COc1ccc(OC)c(-c2cn3nc(-c4cn(C)c5ccc(Cl)cc45)sc3n2)c1` was tested. Which MBIC50 [1] did it give?
**A.** 8.1 µM

**Q.** What about the inhibition [1] of the same compound?
**A.** Dose-dependent effect

**Q.** And the MIC [2]?
**A.** > 100 µg/mL

**Q.** What about the MIC (Pseudomonas aeruginosa [3]) of the same compound?
**A.** > 100 µg/mL

**Q.** What about the MIC (Staphylococcus aureus [4]) of the same compound?
**A.** > 100 µg/mL

**Q.** What about the MBIC50 (Staphylococcus aureus [5]) of the same compound?
**A.** 163 µM

**Q.** And the inhibition (Staphylococcus aureus [5])?
**A.** Dose-dependent effect

**Q.** What about the inhibition at 100 µg/mL (Pseudomonas aeruginosa [6]) of the same compound?
**A.** < 15%

**Q.** And the MBIC50 (Staphylococcus aureus [7])?
**A.** 69.4 µM

**Q.** What about the inhibition (Staphylococcus aureus [7]) of the same compound?
**A.** Dose-dependent effect

**Q.** What about the MIC (Staphylococcus aureus [8]) of the same compound?
**A.** > 100 µg/mL

**Q.** What about the inhibition at 100 µg/mL (Escherichia coli [9]) of the same compound?
**A.** < 15%

**Q.** And the MIC (Escherichia coli [10])?
**A.** > 100 µg/mL

**Q.** With `Br.Cn1cc(-c2nn3cc(-c4ccc(F)cc4)nc3s2)c2ccccc21` as the compound, how does the MBIC50 [1] read?
**A.** 68.9 µM

**Q.** And the inhibition [1]?
**A.** Dose-dependent effect

**Q.** And the MIC [2]?
**A.** > 100 µg/mL

**Q.** And the MIC (Pseudomonas aeruginosa [3])?
**A.** > 100 µg/mL

**Q.** What about the MIC (Staphylococcus aureus [4]) of the same compound?
**A.** > 100 µg/mL

**Q.** What about the MBIC50 (Staphylococcus aureus [5]) of the same compound?
**A.** 8.6 µM

**Q.** What about the inhibition (Staphylococcus aureus [5]) of the same compound?
**A.** Dose-dependent effect

**Q.** And the inhibition at 100 µg/mL (Pseudomonas aeruginosa [6])?
**A.** < 15%

**Q.** And the MBIC50 (Staphylococcus aureus [7])?
**A.** 17.9 µM

**Q.** What about the inhibition (Staphylococcus aureus [7]) of the same compound?
**A.** Dose-dependent effect

**Q.** What about the MIC (Staphylococcus aureus [8]) of the same compound?
**A.** > 100 µg/mL

**Q.** And the inhibition at 100 µg/mL (Escherichia coli [9])?
**A.** < 15%

**Q.** What about the MIC (Escherichia coli [10]) of the same compound?
**A.** > 100 µg/mL
